We go through two compounds from ChEMBL document CHEMBL1155242, “Radiolabeled 5-iodo-3'-O-(17beta-succinyl-5alpha-androstan-3-one)-2'-deoxyuridine and its 5'-monophosphate for imaging and therapy of androgen receptor-positive cancers: synthesis and biological evaluation” (J Med Chem, 2009).

The nature of data set [1]: Ratio of drug level in tumor to spleen in athymic NCr mouse xenografted with human OVCAR-3 cells at 180 uCi, ip administered 9 days after tumor implantation as six fractionated doses every 4 days measured after 1.5 hrs by gamma counting. The class given is ADME, organism-based. The conditions noted are these: in vivo. In general terms: In xenograft studies the graft and the host belong to different species.

Data set [2] can be described thus: Ratio of drug level in tumor to spleen in athymic NCr mouse xenografted with human OVCAR-3 cells at 180 uCi, ip administered 9 days after tumor implantation as six fractionated doses every 4 days measured after 48 hrs by gamma counting. The class given is ADME, organism-based. The conditions noted are these: in vivo.
The test system of data set [3] is OVCAR-3. Kind of data set: Cellular uptake in human OVCAR-3 cells xenografted in athymic NCr mouse assessed per gram of cells at 180 uCi, ip administered 9 days after tumor implantation as six fractionated doses every 4 days measured after 12 days by gamma counting. Conditions: in vivo, 288 h; call rule not given here. The data set is classed as ADME, organism-based. In outline: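 Mice treated with one, three or six ip doses; nonadherent OVCAR-3 cells lavaged at necropsy, 12 days after last of six doses, and counted; %ID/g decay-corrected; DNA-bound fraction measured.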

Data set [4] can be described thus: Chemical stability in RPMI-1640 serum-free medium assessed as half life at 12.2 uCi by HPLC analysis. The class given is physicochemical.
Data set [5] is described as follows: Biodistribution in nonadherent tumors in stomach of athymic NCr mouse xenografted with human OVCAR-3 cells at 45 uCi, ip after 72 hrs by gamma counting. The data set is classed as ADME, organism-based. Conditions: in vivo. In a few lines:
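Athymic NCr-nu/nu mice with ip OVCAR-3; 45 μCi given ip without prior SSKI. Whole-body planar imaging at 72 h with region-of-interest analysis as percent of whole-body activity; peritoneal lavage cells and ascites counted.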

Data set [6] in a line: Ratio of drug level in tumor to kidney in athymic NCr mouse xenografted with human OVCAR-3 cells at 180 uCi, ip administered 9 days after tumor implantation as six fractionated doses every 4 days measured after 72 hrs by gamma counting. The class given is ADME, organism-based. The conditions noted are these: in vivo.
In another data set the target is Albumin (Mus musculus, UniProt P07724). Put plainly: Binding affinity to mouse serum albumin at 10 to 20 uCi/mL after 60 mins by size-exclusion HPLC analysis. The conditions noted are these: isolated protein, 1 h. The data set is classed as ADME. In outline:
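Radioiodinated compound incubated 60 min with human, rabbit or mouse serum, or with purified human SHBG. Aliquots analysed on a TSK3000 size-exclusion column: 0.1 M potassium phosphate/0.1 M Na2SO4 (1:1, pH 6.8) for 20 min, then 0–40% CH3CN over 20 min, held 30 min, 0.7 mL/min. Protein-bound versus free radioactivity read from the peaks.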
A general note: In gel filtration, larger molecules generally elute earlier.

Data set [7] can be described thus: Biodistribution in peritoneum of athymic NCr mouse xenografted with human OVCAR-3 cells at 1.12 uCi, ip after 24 hrs by gamma counting. The class given is ADME, organism-based. The conditions noted are these: in vivo.
In data set [8] the target is T1, Sex hormone-binding globulin (Homo sapiens, UniProt P04278).
T1 sequence (P04278 whole entry): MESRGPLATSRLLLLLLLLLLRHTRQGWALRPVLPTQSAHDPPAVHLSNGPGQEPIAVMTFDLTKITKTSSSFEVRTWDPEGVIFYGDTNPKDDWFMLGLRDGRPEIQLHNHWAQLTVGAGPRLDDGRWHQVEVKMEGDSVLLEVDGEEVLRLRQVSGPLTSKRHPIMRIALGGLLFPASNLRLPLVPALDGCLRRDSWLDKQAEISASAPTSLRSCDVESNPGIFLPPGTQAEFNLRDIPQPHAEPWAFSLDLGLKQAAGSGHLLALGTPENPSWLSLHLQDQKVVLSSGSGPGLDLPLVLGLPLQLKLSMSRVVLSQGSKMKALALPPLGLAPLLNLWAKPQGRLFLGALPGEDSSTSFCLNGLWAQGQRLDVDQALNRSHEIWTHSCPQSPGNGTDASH
Put plainly: Binding affinity to human sex hormone binding globulin at 20 uCi after 60 mins by size-exclusion HPLC analysis. Conditions: 1 h. The data set is classed as ADME. In outline: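 Radioligand incubated 60 min with purified human SHBG or with human, rabbit or mouse serum. Size-exclusion HPLC (TSK3000): 0.1 M potassium phosphate/0.1 M Na2SO4 1:1 pH 6.8 for 20 min, then 0–40% CH3CN over 20 min, held 30 min, 0.7 mL/min.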

A further data set has as its system Mus musculus. Put plainly: Toxicity in athymic NCr mouse xenografted with human OVCAR-3 cells assessed as hemoglobin level at 0.25 mCi, ip administered 31 days after tumor implantation as single bolus dose measured 55 days after implantation […] in presence of SHBG (RVb= 11.5 +/- 1.3 g/dL). The class given is organism-based. Conditions: in vivo.

The test system of data set [9] is OVCAR-3. Put plainly: Cellular uptake in human OVCAR-3 cells expressing androgen receptor assessed as ratio of [125I]UdR to thymidine incorporation in DNA at 1.75 uCi/mL after 24 hrs by gamma counting. Conditions: ovcar-3, 24 h. The data set is classed as ADME, cell-based. In a few lines: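 OVCAR-3 cells treated with the radioligand; fraction of DNA thymidine replaced by 125IUdR determined after 24 h.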
(In general: Uptake of a labelled nucleoside into DNA is a usual measure of proliferation.)

Data set [10] in a line: Biodistribution in small intestine of athymic NCr mouse xenografted with human OVCAR-3 cells assessed per gram of tissue at an average 39.5 uCi/dose, ip administered 9 days after tumor implantation as six fractionated doses every 4 days measured after 2 weeks of last dose by gamma counting. The data set is classed as ADME, organism-based. Conditions: in vivo, 336 h. In a few lines:
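OVCAR-3-bearing and healthy athymic mice given fractionated ip doses on the six-dose every-4-days schedule; tissues, tumor and lavaged cells γ-counted at necropsy, %ID/g; DNA-bound 125I in cells measured as cpm/cell.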

In the next data set the test system is LNCaP. Kind of data set: Cytotoxicity against human LNCAP cells expressing androgen receptor assessed as cell survival at 8 uCi/mL after 48 hrs. The class given is functional. In a few lines:
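LNCaP human prostate cancer cells were grown for 48 h with the 125I-labelled compound in the medium, and cell survival was then determined. D37 was expressed as the extracellular concentration in μCi/mL.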

The target in data set [11] is T2, Sex hormone-binding globulin (Oryctolagus cuniculus, UniProt P15196).
T2 sequence (P15196 whole entry): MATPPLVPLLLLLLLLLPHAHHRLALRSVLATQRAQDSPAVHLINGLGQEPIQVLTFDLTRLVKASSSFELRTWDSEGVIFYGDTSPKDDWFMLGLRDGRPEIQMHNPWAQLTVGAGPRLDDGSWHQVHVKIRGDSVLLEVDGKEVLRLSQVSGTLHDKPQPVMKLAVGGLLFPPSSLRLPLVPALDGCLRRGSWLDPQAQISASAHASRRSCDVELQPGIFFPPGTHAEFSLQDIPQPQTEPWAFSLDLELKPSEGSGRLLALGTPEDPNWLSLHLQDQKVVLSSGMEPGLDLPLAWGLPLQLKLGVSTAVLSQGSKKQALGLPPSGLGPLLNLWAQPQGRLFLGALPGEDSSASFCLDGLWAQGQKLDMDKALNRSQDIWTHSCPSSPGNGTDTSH
Kind of data set: Binding affinity to rabbit sex hormone binding globulin at 20 uCi after 60 mins by reversed phase HPLC analysis. The data set is classed as ADME. The conditions noted are these: 1 h.

A short description of data set [12]: Chemical stability in phosphate buffer saline by HPLC analysis. The data set is classed as physicochemical.
In another data set the test system is Serum. Put plainly: Stability in mouse serum assessed as time required for formation of [125I]UdR at 10 to 20 uCi/mL after 60 mins by gamma counting. The data set is classed as ADME, cell-free. The conditions noted are these: 1 h.
For another data set, the system named is Blood. Put plainly: Biodistribution in blood of athymic NCr mouse xenografted with human OVCAR-3 cells assessed per gram of tissue at 0.25 mCi, ip administered 31 days after tumor implantation as single bolus dose measured 55 days after implantation by gamma counting in presence of SHBG. The class given is ADME, organism-based. The conditions noted are these: in vivo. In a few lines:
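Mice given one ip bolus of 0.25 mCi co-injected with SHBG; blood, tumor cells, solid tumors and normal tissues taken at necropsy and counted; %ID/g decay-corrected.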

A value given as a limit tells only on which side of the number the result lay.

Chain of Albumin (P07724 whole entry): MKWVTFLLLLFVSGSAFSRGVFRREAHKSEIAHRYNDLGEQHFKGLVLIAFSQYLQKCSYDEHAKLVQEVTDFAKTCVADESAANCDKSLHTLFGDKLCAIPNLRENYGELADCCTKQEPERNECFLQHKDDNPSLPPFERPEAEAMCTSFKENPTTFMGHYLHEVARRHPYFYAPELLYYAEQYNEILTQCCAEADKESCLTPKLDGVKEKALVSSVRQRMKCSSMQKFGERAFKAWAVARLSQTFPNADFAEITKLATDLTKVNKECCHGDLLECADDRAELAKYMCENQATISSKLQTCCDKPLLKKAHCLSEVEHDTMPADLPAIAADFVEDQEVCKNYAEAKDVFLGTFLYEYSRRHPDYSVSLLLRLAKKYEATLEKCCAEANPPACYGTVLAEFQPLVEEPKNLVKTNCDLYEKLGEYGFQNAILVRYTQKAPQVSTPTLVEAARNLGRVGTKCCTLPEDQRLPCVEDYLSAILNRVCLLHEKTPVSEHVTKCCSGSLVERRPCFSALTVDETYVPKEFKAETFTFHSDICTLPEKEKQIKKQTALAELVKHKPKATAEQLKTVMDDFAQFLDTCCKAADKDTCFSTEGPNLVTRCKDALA

For `C[C@]12CCC(=O)C[C@@H]1CC[C@@H]1[C@@H]2CC[C@]2(C)[C@@H](OC(=O)CCC(=O)O[C@H]3C[C@H](n4cc([125I])c(=O)[nH]c4=O)O[C@@H]3CO)CC[C@@H]12`, the results for the Ratio in [1], in data set [2] and in [6] were 1, 24.8 and 31.9, respectively. Moreover, the Drug uptake in the data set with OVCAR-3 [3] is recorded as 0.5 %ID; in data set [5], 3.4%; in data set [7], greater than 95%. Moreover, in data set [4], the t1/2 was 54.2 h. Moreover, the Activity result on Albumin is “Not Active”.

Take `C[C@]12CCC(=O)C[C@@H]1CC[C@@H]1[C@@H]2CC[C@]2(C)[C@@H](OC(=O)CCC(=O)O[C@H]3C[C@H](n4cc([125I])c(=O)[nH]c4=O)O[C@@H]3COP(=O)(O)O)CC[C@@H]12`: the Activity entry was “Active” in [8], 12.2 g/dL in the data set with Mus musculus and “Active” in data set [11]. In addition, the Ratio with OVCAR-3 [9] worked out at 0.002. In addition, the results for the Drug uptake (in [10]; in the data set with Blood) were 0.011 %ID and 0.057 %ID, respectively. Besides, the Survival with LNCaP came to 90%. Also, the Stability result in data set [12] is listed as “Stable”; in the data set with Serum it was less than 10 min.
